Experimental data published in ChEMBL document CHEMBL4321803 (J Med Chem, 2019).
pIC50: −log10 of the molar value. Activity calls are given as the source filed them. The rule behind the calls is not given here.

Assays:
[1] = Inhibition of Aeromonas hydrophila class B2 metallo beta-lactamse CphA assessed as reduction in meropenem hydrolysis after 10 mins by UV absorbance method
[2] = Inhibition of bacterial class D serine beta-lactamase OXA-10 assessed as reduction in breakdown of cephalosporin FC-5 after 10 mins by fluorescence method; set-up: species or system Bacteria
Procedure, shortened: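 Run in SBL buffer (phosphate pH 7.4, 0.01% v/v Triton X-100) at room temperature with 5 μM FC5. Enzyme levels: OXA-10 250 pM, OXA-48 12.5 nM. Enzyme pre-incubated with inhibitor 10 min. Initial rates by fluorescence (ex 380/em 460 nm). IC50 from a four-parameter log(inhibitor) fit.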

[3] = Inhibition of bacterial class B1 metallo beta-lactamase NDM-1 assessed as reduction in breakdown of cephalosporin FC-5 after 10 mins by fluorescence method; set-up: species or system Bacteria
Procedure, shortened: (§1)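 Enzyme levels: L1 50 pM, IMP-1 20 pM, NDM-1 20 pM, VIM-1 100 pM, VIM-2 500 pM. Inhibitor pre-incubated with enzyme 10 min. Four-parameter fit for IC50.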

[4] = Inhibition of bacterial class B1 metallo beta-lactamase IMP-1 assessed as reduction in breakdown of cephalosporin FC-5 after 10 mins by fluorescence method; set-up: species or system Bacteria
Procedure, shortened: (§2)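 Enzyme levels: L1 50 pM, IMP-1 20 pM, NDM-1 20 pM, VIM-1 100 pM, VIM-2 500 pM. Inhibitor pre-incubated with enzyme 10 min. Initial rates by fluorescence (ex 380/em 460 nm). Four-parameter fit for IC50.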

[5] = Inhibition of bacterial class D serine beta-lactamase OXA-10 assessed as reduction in breakdown of cephalosporin FC-5 in presence of aqueous sodium bicarbonate after 10 mins by fluorescence method; set-up: species or system Bacteria
Procedure, shortened: (§3)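 SBL buffer (phosphate pH 7.4, 0.01% v/v Triton X-100) supplemented with 100 mM NaHCO3, room temperature, FC5 5 μM. Enzyme levels: OXA-10 250 pM, OXA-48 12.5 nM. Inhibitor pre-incubated with enzyme 10 min. Initial rates by fluorescence at 380/460 nm. IC50 from a four-parameter fit.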

[6] = Inhibition of Stenotrophomonas maltophilia class B3 metallo beta-lactamse L1 assessed as reduction in breakdown of cephalosporin FC-5 after 10 mins by fluorescence method; procedure, shortened: as §2
[7] = Inhibition of Pseudomonas aeruginosa class C serine beta-lactamase AmpC assessed as reduction in breakdown of cephalosporin FC-5 after 10 mins by fluorescence method
Procedure, shortened: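 AmpC at 500 pM was pre-incubated with inhibitor for 10 min at room temperature in phosphate buffer, pH 7.4, with 0.01% (v/v) Triton X-100, then given 5 μM FC5. Initial hydrolysis rates were read by fluorescence (ex 380 nm, em 460 nm), and IC50 was taken from a four-parameter log(inhibitor) vs response fit.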

[8] = Inhibition of bacterial class B1 metallo beta-lactamase VIM-1 assessed as reduction in breakdown of cephalosporin FC-5 after 10 mins by fluorescence method; set-up: species or system Bacteria; procedure, shortened: as §1
[9] = Inhibition of bacterial class D serine beta-lactamase OXA-48 assessed as reduction in breakdown of cephalosporin FC-5 in presence of aqueous sodium bicarbonate after 10 mins by fluorescence method; set-up: species or system Bacteria; procedure, shortened: as §3
[10] = Inhibition of bacterial class B1 metallo beta-lactamse VIM-2 assessed as reduction in breakdown of cephalosporin FC-5 after 10 mins by fluorescence method; set-up: species or system Bacteria; procedure, shortened: as §2
Escherichia coli [11] = test: Inhibition of metallo beta-lactamase NDM-1 in Escherichia coli S117 assessed as potentiation of meropenem-induced antibacterial activity by measuring meropenem MIC at 10 ug/ml by agar dilution method (Rvb > 64 ug/ml)
Procedure, shortened: (§4)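 Agar dilution MIC of meropenem or cefepime combined with the inhibitor, against NDM-1-producing clinical isolates of E. coli and K. pneumoniae. Interpreted per EUCAST/CLSI guidelines. Reference strain MICs within ±1 log2 dilution of reference values.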

[12] = target: Metallo-beta-lactamase type 2 (Klebsiella pneumoniae) (UniProt C7C422); test: Inhibition of metallo beta-lactamase NDM-1 in Klebsiella pneumoniae B68-1 assessed as potentiation of meropenem-induced antibacterial activity by measuring meropenem MIC at 10 ug/ml by agar dilution method (Rvb > 64 ug/ml); procedure, shortened: as §4
Escherichia coli [13] = test: Inhibition of metallo beta-lactamase NDM-1 in Escherichia coli IR57 assessed as potentiation of meropenem-induced antibacterial activity by measuring meropenem MIC at 10 ug/ml by agar dilution method (Rvb > 64 ug/ml); procedure, shortened: as §4
[14] = target: Metallo-beta-lactamase type 2 (Klebsiella pneumoniae) (UniProt C7C422); test: Inhibition of metallo beta-lactamase NDM-1 in Klebsiella pneumoniae B68-1 assessed as potentiation of cefepime-induced antibacterial activity by measuring cefepime MIC at 10 ug/ml by agar dilution method (Rvb > 64 ug/ml); procedure, shortened: as §4
[15] = Inhibition of bacterial class D serine beta-lactamase OXA-48 assessed as reduction in breakdown of cephalosporin FC-5 after 10 mins by fluorescence method; set-up: species or system Bacteria
Procedure, shortened: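 Run in SBL buffer (phosphate pH 7.4, 0.01% v/v Triton X-100) at room temperature with 5 μM FC5. Enzyme pre-incubated with inhibitor 10 min. IC50 from a four-parameter log(inhibitor) fit.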

Bacteria = test: Reversible inhibition of bacterial class B1 metallo beta-lactamase NDM-1 assessed as reduction in breakdown of cephalosporin FC-5 after 15 to 180 mins by fluorescence method
Escherichia coli [16] = test: Inhibition of metallo beta-lactamase NDM-1 in Escherichia coli S117 assessed as potentiation of cefepime-induced antibacterial activity by measuring cefepime MIC at 10 ug/ml by agar dilution method (Rvb > 64 ug/ml); procedure, shortened: as §4
Escherichia coli [17] = test: Inhibition of metallo beta-lactamase NDM-1 in Escherichia coli 91N assessed as potentiation of meropenem-induced antibacterial activity by measuring meropenem MIC at 10 ug/ml by agar dilution method (Rvb > 64 ug/ml); procedure, shortened: as §4
[18] = target: Metallo-beta-lactamase type 2 (Klebsiella pneumoniae) (UniProt C7C422); test: Inhibition of metallo beta-lactamase NDM-1 in Klebsiella pneumoniae IR43 assessed as potentiation of cefepime-induced antibacterial activity by measuring cefepime MIC at 10 ug/ml by agar dilution method (Rvb > 64 ug/ml); procedure, shortened: as §4
Escherichia coli [19] = test: Inhibition of metallo beta-lactamase NDM-1 in Escherichia coli IR57 assessed as potentiation of cefepime-induced antibacterial activity by measuring cefepime MIC at 10 ug/ml by agar dilution method (Rvb > 64 ug/ml); procedure, shortened: as §4
Escherichia coli [20] = test: Inhibition of metallo beta-lactamase NDM-1 in Escherichia coli 91N assessed as potentiation of cefepime-induced antibacterial activity by measuring cefepime MIC at 10 ug/ml by agar dilution method (Rvb > 64 ug/ml); procedure, shortened: as §4
[21] = Inhibition of Pseudomonas aeruginosa PAO1 class C serine beta-lactamase N-terminal His- tagged AmpC expressed in Escherichia coli BL21(DE3) cells assessed as reduction in breakdown of cephalosporin FC-5 preincubated for 10 to 300 mins followed by cephalosporin FC-5 addition by fluorescence method
[22] = Inhibition of recombinant bacterial class B1 metallo beta-lactamase IMP-1 expressed in Escherichia coli assessed as reduction in breakdown of cephalosporin FC-5 preincubated for 10 mins followed by cephalosporin FC-5 addition by fluorescence method; set-up: species or system Bacteria; procedure, shortened: as §2
Beta-lactamase OXA-10 = Beta-lactamase OXA-10 (Pseudomonas aeruginosa, UniProt P14489); test: Inhibition of Pseudomonas aeruginosa class D serine beta-lactamase OXA-10 expressed in Escherichia coli BL21(DE3) cells assessed as reduction in breakdown of cephalosporin FC-5 in presence of aqueous sodium bicarbonate after 10 to 300 mins by fluorescence method
[23] = Inhibition of Klebsiella pneumoniae class D serine beta-lactamase N-terminal His-tagged OXA-48 expressed in Escherichia coli BL21(DE3) cells assessed as reduction in breakdown of cephalosporin FC-5 in presence of aqueous sodium bicarbonate after 10 to 300 mins by fluorescence method
[24] = Inhibition of recombinant bacterial class B1 metallo beta-lactamase NDM-1 expressed in Escherichia coli assessed as reduction in breakdown of cephalosporin FC-5 preincubated for 10 mins followed by cephalosporin FC-5 addition by fluorescence method; set-up: species or system Bacteria; procedure, shortened: as §2

Metallo-beta-lactamase type 2 (Klebsiella pneumoniae), sequence (C7C422 whole entry): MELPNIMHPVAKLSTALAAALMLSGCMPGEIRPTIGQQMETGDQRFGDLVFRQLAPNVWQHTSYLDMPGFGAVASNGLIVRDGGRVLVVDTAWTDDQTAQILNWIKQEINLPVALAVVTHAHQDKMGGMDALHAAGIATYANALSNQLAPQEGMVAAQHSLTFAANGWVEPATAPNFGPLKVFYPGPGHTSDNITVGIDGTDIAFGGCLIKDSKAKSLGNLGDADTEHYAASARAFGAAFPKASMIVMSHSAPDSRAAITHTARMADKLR
Beta-lactamase OXA-10, sequence (P14489 whole entry): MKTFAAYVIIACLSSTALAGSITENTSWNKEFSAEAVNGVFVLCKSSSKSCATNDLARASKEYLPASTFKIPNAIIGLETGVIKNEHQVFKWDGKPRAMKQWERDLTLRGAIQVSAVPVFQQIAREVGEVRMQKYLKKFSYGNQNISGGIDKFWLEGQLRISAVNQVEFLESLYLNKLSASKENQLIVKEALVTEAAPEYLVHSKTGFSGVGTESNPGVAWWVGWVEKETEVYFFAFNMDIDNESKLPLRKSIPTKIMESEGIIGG

## O=C(O)C[C@@H]1CC[C@H](NC(=O)Cc2cccs2)B(O)O1 [VABORBACTAM]
[1]
  pIC50: 3.20
[2]
  pIC50: < 3.40
[3]
  pIC50: 3.20
[4]
  pIC50: 3.90
[5]
  pIC50: < 3.40
[6]
  pIC50: 3.47
[7]
  pIC50: 5.30
[8]
  pIC50: 3.40
[9]
  pIC50: 4.49
[10]
  pIC50: 3.50

## NCCN[C@H]1CC[C@H](CC(=O)N[C@H]2Cc3cccc(C(=O)O)c3OB2O)CC1
Escherichia coli [11]
  MIC: 1 mg/L
[12]
  MIC: 0.5 mg/L
Escherichia coli [13]
  MIC: 0.5 mg/L
[14]
  MIC: 0.5 mg/L
[15]
  pIC50: 6.27
Bacteria
  inhibition: Active
Escherichia coli [16]
  MIC: 16 mg/L
[1]
  pIC50: 5.60
[2]
  pIC50: 6.63
Escherichia coli [17]
  MIC: 0.125 mg/L
[4]
  pIC50: 5.60
[18]
  MIC: 0.5 mg/L
[5]
  pIC50: 6.19
[6]
  pIC50: < 5.00
[7]
  pIC50: 6.52
[9]
  pIC50: 5.62
[10]
  pIC50: 9.30
Escherichia coli [19]
  MIC: 8 mg/L
Escherichia coli [20]
  MIC: 4 mg/L

## NCc1ccc(C(=O)N[C@H]2Cc3cccc(C(=O)O)c3OB2O)cc1
[21]
  pIC50: 6.92
[22]
  pIC50: 6.00
[1]
  pIC50: < 4.00
Beta-lactamase OXA-10
  pIC50: 5.29
[23]
  pIC50: 5.59
[8]
  pIC50: 7.07
[24]
  pIC50: 7.54
